Publication PMC10546487 (Journal of medicinal chemistry, 2022)

Experiments:
DOR = DOR (Mus musculus, UniProt P32300); test: Radioligand competition binding assay, DOR
MOR = MOR (Mus musculus, UniProt P42866); test: Radioligand competition binding assay, MOR; conditions: for Selectivity δ/μ: ratio of Ki values DOR/MOR; for Selectivity κ/μ: ratio of Ki values KOR/MOR
mice = test: Warm-water tail immersion assay; assay type: in vivo, mouse; conditions: for Antinociception effect (% MPE): 10 mg/kg s.c., 56 °C
Method in brief: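 Male Swiss-Webster mice (23–35 g, 7–8 weeks), n = 5 per group. Single test-compound dose of 10 mg/kg given subcutaneously at time 0. Tail-flick latency measured in water at 56 ± 0.1 °C. Saline served as negative control and morphine as positive control. Response expressed as % maximum possible effect, reported as mean ± SD.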

DOR, sequence (P32300 whole entry): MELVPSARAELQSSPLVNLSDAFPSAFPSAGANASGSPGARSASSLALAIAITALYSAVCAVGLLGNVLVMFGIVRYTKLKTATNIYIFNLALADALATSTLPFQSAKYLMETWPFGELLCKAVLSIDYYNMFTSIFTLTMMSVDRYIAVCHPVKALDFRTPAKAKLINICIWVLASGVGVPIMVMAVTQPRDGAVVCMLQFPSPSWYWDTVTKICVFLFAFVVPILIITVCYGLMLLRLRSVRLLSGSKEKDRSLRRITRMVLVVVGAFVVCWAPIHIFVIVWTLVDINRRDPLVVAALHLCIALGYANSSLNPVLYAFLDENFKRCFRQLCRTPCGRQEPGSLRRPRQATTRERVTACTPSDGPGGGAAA
MOR, sequence (P42866 whole entry): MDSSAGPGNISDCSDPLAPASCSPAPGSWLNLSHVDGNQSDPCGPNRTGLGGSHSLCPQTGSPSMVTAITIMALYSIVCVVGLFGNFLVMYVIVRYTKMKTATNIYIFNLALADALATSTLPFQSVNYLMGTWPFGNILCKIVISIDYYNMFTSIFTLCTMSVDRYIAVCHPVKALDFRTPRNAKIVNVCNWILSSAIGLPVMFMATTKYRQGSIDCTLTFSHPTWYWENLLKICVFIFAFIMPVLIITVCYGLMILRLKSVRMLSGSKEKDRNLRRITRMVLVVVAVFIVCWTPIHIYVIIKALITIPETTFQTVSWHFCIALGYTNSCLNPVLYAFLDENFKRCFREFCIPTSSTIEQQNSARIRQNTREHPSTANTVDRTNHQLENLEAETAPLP

| Structure (SMILES) | Ki (DOR) [nM] | other results |
| --- | --- | --- |
| N#Cc1cc2cccc(C(=O)N[C@@H]3CC[C@@]4(O)[C@H]5Cc6ccc(O)c7c6[C@@]4(CCN5CC4CC4)[C@H]3O7)c2[nH]1 [Compound 3, 17-Cyclopropylmethyl-3,14β-dihydroxy-4,5α-epoxy-6β-(2-cyano-indole-7-carboxamido)morphinan] | 12 ± 0.62 | – |
| Cc1c[nH]c2c(C(=O)N[C@@H]3CC[C@@]4(O)[C@H]5Cc6ccc(O)c7c6[C@@]4(CCN5CC4CC4)[C@H]3O7)cccc12 [Compound 13, 17-Cyclopropylmethyl-3,14β-dihydroxy-4,5α-epoxy-6β-(3-methyl-indole-7-carboxamido)morphinan] | 27.9 ± 5.93 | Selectivity δ/μ (MOR): 61.3; Selectivity κ/μ (MOR): 2.2; Antinociception effect (% MPE) (mice): noticeable antinociception |
| O=C(N[C@@H]1CC[C@@]2(O)[C@H]3Cc4ccc(O)c5c4[C@@]2(CCN3CC2CC2)[C@H]1O5)c1cccc2cc(-c3ccccc3)[nH]c12 [Compound 5, 17-Cyclopropylmethyl-3,14β-dihydroxy-4,5α-epoxy-6β-(2-phenyl-indole-7-carboxamido)morphinan] | 23.8 ± 3.96 | – |
| N#Cc1cc2cccc(C(=O)N[C@H]3CC[C@@]4(O)[C@H]5Cc6ccc(O)c7c6[C@@]4(CCN5CC4CC4)[C@H]3O7)c2[nH]1 [Compound 20, 17-Cyclopropylmethyl-3,14β-dihydroxy-4,5α-epoxy-6α-(2-cyano-indole-7-carboxamido)morphinan] | 10.7 ± 0.93 | Selectivity δ/μ (MOR): 12.2 |
| CC(=O)Nc1c[nH]c2c(C(=O)N[C@H]3CC[C@@]4(O)[C@H]5Cc6ccc(O)c7c6[C@@]4(CCN5CC4CC4)[C@H]3O7)cccc12 [Compound 29, 17-Cyclopropylmethyl-3,14β-dihydroxy-4,5α-epoxy-6α-(3-acet-amido-indole-7-carboxamido)morphinan] | 5.19 ± 0.35 | – |
| Cc1c[nH]c2c(C(=O)N[C@H]3CC[C@@]4(O)[C@H]5Cc6ccc(O)c7c6[C@@]4(CCN5CC4CC4)[C@H]3O7)cccc12 [Compound 30, 17-Cyclopropylmethyl-3,14β-dihydroxy-4,5α-epoxy-6α-(3-methyl-indole-7-carboxamido)morphinan] | 13.8 ± 4.02 | Blockage of the morphine-mediated antinociception (mice; 10 mg/kg s.c. in the presence of morphine (10 mg/kg)): different degrees of inhibition of morphine’s antinociceptive effect |
| O=C(N[C@H]1CC[C@@]2(O)[C@H]3Cc4ccc(O)c5c4[C@@]2(CCN3CC2CC2)[C@H]1O5)c1cccc2c([N+](=O)[O-])c[nH]c12 [Compound 26, 17-Cyclopropylmethyl-3,14β-dihydroxy-4,5α-epoxy-6α-(3-nitro-indole-7-carboxamido)morphinan] | 21.6 ± 2.57 | Selectivity δ/μ (MOR): 20.3; Selectivity κ/μ (MOR): 9.2 |
| O=C(N[C@H]1CC[C@@]2(O)[C@H]3Cc4ccc(O)c5c4[C@@]2(CCN3CC2CC2)[C@H]1O5)c1cccc2c(C3CCCCC3)c[nH]c12 [Compound 33, 17-Cyclopropylmethyl-3,14β-dihydroxy-4,5α-epoxy-6α-(3-cyclo-hexyl-indole-7-carboxamido)morphinan] | 18.6 ± 7.24 | – |
| CC(C)c1c[nH]c2c(C(=O)N[C@H]3CC[C@@]4(O)[C@H]5Cc6ccc(O)c7c6[C@@]4(CCN5CC4CC4)[C@H]3O7)cccc12 [Compound 31, 17-Cyclopropylmethyl-3,14β-dihydroxy-4,5α-epoxy-6α-(3-iso-propyl-indole-7-carboxamido)morphinan] | 25.9 ± 5.69 | – |
| Cl.O=Cc1c[nH]c2c(C(=O)N[C@@H]3CC[C@@]4(O)[C@H]5Cc6ccc(O)c7c6[C@@]4(CCN5CC4CC4)[C@H]3O7)cccc12 [Compound 10, 17-Cyclopropylmethyl-3,14β-dihydroxy-4,5α-epoxy-6β-(3-formyl-indole-7-carboxamido)morphinan] | – | Selectivity δ/μ (MOR): 35.1 |
| O=C(N[C@H]1CC[C@@]2(O)[C@H]3Cc4ccc(O)c5c4[C@@]2(CCN3CC2CC2)[C@H]1O5)c1cccc2c(-c3ccccc3)c[nH]c12 [Compound 34, 17-Cyclopropylmethyl-3,14β-dihydroxy-4,5α-epoxy-6α-(3-phenyl-indole-7-carboxamido)morphinan] | 15 ± 2.71 | – |
| Cc1cc2cccc(C(=O)N[C@@H]3CC[C@@]4(O)[C@H]5Cc6ccc(O)c7c6[C@@]4(CCN5CC4CC4)[C@H]3O7)c2[nH]1 [Compound 4, 17-Cyclopropylmethyl-3,14β-dihydroxy-4,5α-epoxy-6β-(2-methyl-indole-7-carboxamido)morphinan] | 15.9 ± 0.38 | – |
| O=C(N[C@H]1CC[C@@]2(O)[C@H]3Cc4ccc(O)c5c4[C@@]2(CCN3CC2CC2)[C@H]1O5)c1cccc2cc(-c3ccccc3)[nH]c12 [Compound 22, 17-Cyclopropylmethyl-3,14β-dihydroxy-4,5α-epoxy-6α-(2-phenyl-indole-7-carboxamido)morphinan] | 5.36 ± 1 | Selectivity δ/μ (MOR): 2.2 |
| O=C(N[C@@H]1CC[C@@]2(O)[C@H]3Cc4ccc(O)c5c4[C@@]2(CCN3CC2CC2)[C@H]1O5)c1cccc2c([N+](=O)[O-])c[nH]c12 [Compound 9, 17-Cyclopropylmethyl-3,14β-dihydroxy-4,5α-epoxy-6β-(3-nitro-indole-7-carboxamido)morphinan] | 25.6 ± 8.06 | Antinociception effect (% MPE) (mice): noticeable antinociception |
| N#Cc1c[nH]c2c(C(=O)N[C@H]3CC[C@@]4(O)[C@H]5Cc6ccc(O)c7c6[C@@]4(CCN5CC4CC4)[C@H]3O7)cccc12 [Compound 25, 17-Cyclopropylmethyl-3,14β-dihydroxy-4,5α-epoxy-6α-(3-cyano-indole-7-carboxamido)morphinan] | 12.2 ± 2.2 | Selectivity κ/μ (MOR): 6.3 |
| CC(C)c1c[nH]c2c(C(=O)N[C@@H]3CC[C@@]4(O)[C@H]5Cc6ccc(O)c7c6[C@@]4(CCN5CC4CC4)[C@H]3O7)cccc12 [Compound 14, 17-Cyclopropylmethyl-3,14β-dihydroxy-4,5α-epoxy-6β-(3-iso-propyl-indole-7-carboxamido)morphinan] | 19.8 ± 2.72 | – |
| O=C(N[C@@H]1CC[C@@]2(O)[C@H]3Cc4ccc(O)c5c4[C@@]2(CCN3CC2CC2)[C@H]1O5)c1cccc2cc(Cl)[nH]c12 [Compound 2, 17-Cyclopropylmethyl-3,14β-dihydroxy-4,5α-epoxy-6β-(2-chloro-indole-7-carboxamido)morphinan] | 2.42 ± 0.44 | – |
| O=C(N[C@@H]1CC[C@@]2(O)[C@H]3Cc4ccc(O)c5c4[C@@]2(CCN3CC2CC2)[C@H]1O5)c1cccc2cc(Br)[nH]c12 [Compound 1, 17-Cyclopropylmethyl-3,14β-dihydroxy-4,5α-epoxy-6β-(2-bromo-indole-7-carboxamido)morphinan] | 3.04 ± 0.27 | – |
| CC(=O)Nc1c[nH]c2c(C(=O)N[C@@H]3CC[C@@]4(O)[C@H]5Cc6ccc(O)c7c6[C@@]4(CCN5CC4CC4)[C@H]3O7)cccc12 [Compound 12, 17-Cyclopropylmethyl-3,14β-dihydroxy-4,5α-epoxy-6β-(3-acet-amido-indole-7-carboxamido)morphinan] | 31 ± 4.96 | – |
| O=C(N[C@H]1CC[C@@]2(O)[C@H]3Cc4ccc(O)c5c4[C@@]2(CCN3CC2CC2)[C@H]1O5)c1cccc2c(C3CCCC3)c[nH]c12 [Compound 32, 17-Cyclopropylmethyl-3,14β-dihydroxy-4,5α-epoxy-6α-(3-cyclo-pentyl-indole-7-carboxamido)morphinan] | 28.2 ± 5.4 | – |
| O=C(N[C@H]1CC[C@@]2(O)[C@H]3Cc4ccc(O)c5c4[C@@]2(CCN3CC2CC2)[C@H]1O5)c1cccc2cc(Cl)[nH]c12 [Compound 19, 17-Cyclopropylmethyl-3,14β-dihydroxy-4,5α-epoxy-6α-(2-chloro-indole-7-carboxamido)morphinan] | 1.82 ± 0.06 | – |
| N#Cc1c[nH]c2c(C(=O)N[C@@H]3CC[C@@]4(O)[C@H]5Cc6ccc(O)c7c6[C@@]4(CCN5CC4CC4)[C@H]3O7)cccc12 [Compound 8, 17-Cyclopropylmethyl-3,14β-dihydroxy-4,5α-epoxy-6β-(3-cyano-indole-7-carboxamido)morphinan] | 25.4 ± 3.39 | – |
| O=C(N[C@@H]1CC[C@@]2(O)[C@H]3Cc4ccc(O)c5c4[C@@]2(CCN3CC2CC2)[C@H]1O5)c1cccc2c(C3CCCCC3)c[nH]c12 [Compound 16, 17-Cyclopropylmethyl-3,14β-dihydroxy-4,5α-epoxy-6β-(3-cyclo-hexyl-indole-7-carboxamido)morphinan] | 64 ± 1.99 | – |
| O=C(N[C@H]1CC[C@@]2(O)[C@H]3Cc4ccc(O)c5c4[C@@]2(CCN3CC2CC2)[C@H]1O5)c1cccc2c(Cl)c[nH]c12 [Compound 24, 17-Cyclopropylmethyl-3,14β-dihydroxy-4,5α-epoxy-6α-(3-chloro-indole-7-carboxamido)morphinan] | 37.1 ± 9.46 | – |
| O=C(N[C@H]1CC[C@@]2(O)[C@H]3Cc4ccc(O)c5c4[C@@]2(CCN3CC2CC2)[C@H]1O5)c1cccc2c(Br)c[nH]c12 [Compound 23, 17-Cyclopropylmethyl-3,14β-dihydroxy-4,5α-epoxy-6α-(3-bromo-indole-7-carboxamido)morphinan] | 19.2 ± 3.99 | – |
| O=Cc1c[nH]c2c(C(=O)N[C@H]3CC[C@@]4(O)[C@H]5Cc6ccc(O)c7c6[C@@]4(CCN5CC4CC4)[C@H]3O7)cccc12 [Compound 27, 17-Cyclopropylmethyl-3,14β-dihydroxy-4,5α-epoxy-6α-(3-formyl-indole-7-carboxamido)morphinan] | 11.9 ± 1.91 | – |
| O=C(N[C@@H]1CC[C@@]2(O)[C@H]3Cc4ccc(O)c5c4[C@@]2(CCN3CC2CC2)[C@H]1O5)c1cccc2c(-c3ccccc3)c[nH]c12 [Compound 17, 17-Cyclopropylmethyl-3,14β-dihydroxy-4,5α-epoxy-6β-(3-phenyl-indole-7-carboxamido)morphinan] | 49.3 ± 10.1 | – |
| O=C(N[C@@H]1CC[C@@]2(O)[C@H]3Cc4ccc(O)c5c4[C@@]2(CCN3CC2CC2)[C@H]1O5)c1cccc2c(Br)c[nH]c12 [Compound 6, 17-Cyclopropylmethyl-3,14β-dihydroxy-4,5α-epoxy-6β-(3-bromo-indole-7-carboxamido)morphinan] | 11.6 ± 2.68 | – |
